Measurements reported in article PMC4724694 (Acta Pharmaceutica Sinica. B, 2016).

How the values were obtained:
5-LOX [1] = target: T1, 5-LOX (Rattus norvegicus, UniProt P12527); assay: Inhibition of 5-LOX product synthesis; format: cell-based
T1 sequence (P12527 1-673): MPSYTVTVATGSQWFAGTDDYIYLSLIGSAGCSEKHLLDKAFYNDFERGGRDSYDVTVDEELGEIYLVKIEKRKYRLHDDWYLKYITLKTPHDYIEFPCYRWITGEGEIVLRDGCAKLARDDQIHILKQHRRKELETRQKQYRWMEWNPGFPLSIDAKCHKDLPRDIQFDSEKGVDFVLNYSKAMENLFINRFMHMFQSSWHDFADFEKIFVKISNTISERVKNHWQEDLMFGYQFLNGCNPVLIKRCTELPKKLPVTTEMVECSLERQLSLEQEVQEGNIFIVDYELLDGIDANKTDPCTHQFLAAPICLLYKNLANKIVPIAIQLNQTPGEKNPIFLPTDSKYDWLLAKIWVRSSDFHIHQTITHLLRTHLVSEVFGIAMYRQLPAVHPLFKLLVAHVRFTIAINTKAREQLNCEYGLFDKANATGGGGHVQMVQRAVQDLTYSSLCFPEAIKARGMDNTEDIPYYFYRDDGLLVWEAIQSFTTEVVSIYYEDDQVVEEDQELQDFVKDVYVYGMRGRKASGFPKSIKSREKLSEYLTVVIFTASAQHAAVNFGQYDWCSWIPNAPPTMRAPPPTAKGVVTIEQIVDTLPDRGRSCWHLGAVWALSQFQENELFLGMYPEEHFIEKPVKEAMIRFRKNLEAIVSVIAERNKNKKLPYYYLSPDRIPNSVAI

5-LOX [2] = target: T2, 5-LOX (Homo sapiens, UniProt P09917); assay: Inhibition of 5-LOX product synthesis; format: cell-based
T2 sequence (P09917 1-674): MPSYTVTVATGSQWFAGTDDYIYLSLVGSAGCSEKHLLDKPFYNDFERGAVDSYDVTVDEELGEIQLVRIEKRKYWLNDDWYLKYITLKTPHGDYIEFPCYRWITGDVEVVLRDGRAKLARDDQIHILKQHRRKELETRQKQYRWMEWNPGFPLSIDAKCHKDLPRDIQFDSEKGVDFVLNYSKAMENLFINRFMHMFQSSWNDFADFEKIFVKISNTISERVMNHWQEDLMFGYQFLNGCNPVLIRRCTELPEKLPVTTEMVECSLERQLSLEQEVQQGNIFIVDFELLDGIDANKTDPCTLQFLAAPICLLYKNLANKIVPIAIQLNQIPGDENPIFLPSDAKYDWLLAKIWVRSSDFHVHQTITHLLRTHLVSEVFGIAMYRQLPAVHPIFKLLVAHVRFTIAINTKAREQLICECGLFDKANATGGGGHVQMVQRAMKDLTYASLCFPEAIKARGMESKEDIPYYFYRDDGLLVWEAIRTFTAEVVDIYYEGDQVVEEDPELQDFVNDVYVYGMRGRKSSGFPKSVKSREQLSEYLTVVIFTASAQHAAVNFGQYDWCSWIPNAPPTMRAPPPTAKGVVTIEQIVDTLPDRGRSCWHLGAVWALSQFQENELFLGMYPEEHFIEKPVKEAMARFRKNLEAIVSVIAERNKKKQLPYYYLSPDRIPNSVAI

5-LOX [3] = target: T2, 5-LOX; assay: Cell-free 5-LOX enzymatic assay; format: biochemical
BV2 cells [4] = assay: LPS-induced nitric oxide; format: cell-based, mouse; settings: LPS 200 ng/mL, 4e at 10, 50 or 100 μmol/L, 24 h
In short: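 Mouse BV2 microglia grown in DMEM with 10% FBS and penicillin-streptomycin (100 μg/mL) at 37 °C, 5% CO2. Cells trypsinized and seeded at 2×10^4 cells/well; 24 h later, test compound added with or without LPS (200 ng/mL). Supernatants collected after 24 h exposure, mixed with equal volume of Griess reagent, and nitrite read at 570 nm.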

BV2 cells [5] = assay: BV2 cell viability, MTT assay; format: cell-based, mouse; settings: tested concentrations 10, 50, 100 μmol/L, with or without LPS
HT22 cells = assay: Glutamate-induced oxidative toxicity in HT22 neuronal cells, MTT assay; format: cell-based, mouse; settings: glutamate 5 mmol/L, 24 h, 4e at 1–100 μmol/L
mouse MCAO model = settings: in vivo, ip, 50 mg/kg

Work on `CC(C)(C)c1cc(NC(=O)c2cc(-c3ccc4c(c3)OCO4)n(-c3ccc(S(N)(=O)=O)cc3)n2)cc(C(C)(C)C)c1O` [4e, N-(3,5-di-tert-butyl-4-hydroxyphenyl)-5-(benzo [1, 3]dioxol-5-yl)-1-(4-amino-sulfonylphenyl)-1H-pyrazole-3-carboxamide] yielded an IC50 (5-LOX [1]; IC50 PMNL, rat peritoneal polymorphonuclear leukocytes) of 0.69 µM, an inhibition at 5 µM (5-LOX [1]; PMNL, read-out: Inhibition at 5 μmol/L (%)) of 90.1% and an IC50 (5-LOX [2]) of 1.08 µM. The IC50 (5-LOX [3]) was 0.133 ± 0.014 µM, the “LPS-induced generation of NO” value (BV2 cells [4]) was “remarkably attenuated” and the “Cell viability of BV2 cells (MTT)” value (BV2 cells [5]) was “did not reduce the viabilities of BV2 cells”. The “Glutamate-induced HT22 cell death (MTT)” value (HT22 cells) was “remarkably reduced glutamate-induced HT22 cell death” and the “Cortical, striatal and hemispheric infarct volumes” value (mouse MCAO model) was “significantly decreased cortical, striatal and hemispheric infarct volumes”.
